Test [1] is filed under the species Cavia porcellus. Briefly: Inotropic activity on electrically driven isolated Guinea pig atria. The format is functional. Put shortly: (§1)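 Isolated guinea pig left atrium paced at 1 Hz via bipolar platinum electrodes (1 ms pulses, twice threshold voltage), in oxygenated (95% O2/5% CO2) Tyrode-type solution at 34 °C. Resting tension 1 g, 60 min equilibration. Isometric contraction amplitude measured. Cumulative 10^-7 to 5×10^-4 M at 30 min intervals, 1% DMSO final. Expressed as % of pre-drug control. Mean of at least five experiments.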

Test [2] is filed under the species Cavia porcellus. The test is described as follows: Inotropic activity on cardiac frequency on spontaneously beating guinea pig right atria, (from basal frequency). The format is functional, Heart. In a few lines: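 Isolated guinea pig right atrium, beating spontaneously, in oxygenated (95% O2/5% CO2) Tyrode-type solution at 34 °C. Resting tension 1 g, 60 min equilibration. Rate recorded isometrically via force transducer. Cumulative concentrations 10^-7 to 5×10^-4 M added at 30 min intervals, from DMSO stock (1% DMSO final in bath). Expressed as % of pre-drug control. Mean of at least five experiments.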

For test [3], the species on record is Cavia porcellus. The test is described as follows: Inotropic activity on electrically driven isolated Guinea pig left atria, (from basal force). The format is functional. Put shortly: as §1
The mark [4] stands for this setting: Cavia porcellus, Heart, read-out: Emax.
The mark [5] stands for this setting: Cavia porcellus, read-out: Emax.

As for `C[C@H]1O[C@@H](O[C@H]2[C@@H](O)C[C@H](O[C@H]3[C@@H](O)C[C@H](O[C@H]4CC[C@@]5(C)[C@H](CC[C@@H]6[C@@H]5C[C@@H](O)[C@]5(C)[C@@H](C7=CC(=O)OC7)CC[C@]65O)C4)O[C@@H]3C)O[C@@H]2C)C[C@H](O)[C@@H]1O` [DIGOXIN], in the test filed under Cavia porcellus [1], the “concentration at Emax” value was determined as 0.001 mM. For the same compound, the Emax – broadly, the maximal effect, on the per cent scale that the assay sets – was -28.3% in the test listed under Cavia porcellus [2] (setting [4]) and 103% in the test filed under Cavia porcellus [3] (setting [5]).
With `C[C@]12CC/C(=N\N=C(N)N)C=C1CC[C@@H]2/C=N/N=C(N)N` (stereo in doubt; 30), the “concentration at Emax” value in the test filed under Cavia porcellus [1] is 0.3 mM. Besides, the Emax in the test listed under Cavia porcellus [2] is on record as -5.1%; in the test filed under Cavia porcellus [3], 170%.
`C[C@]12CC/C(=N\N=C(N)N)C[C@@]1(O)CC[C@@H]2/C=N/N=C(N)N`: the “concentration at Emax” value in the test listed under Cavia porcellus [1] is 0.3 mM. The results for the Emax in the test listed under Cavia porcellus [2] (setting [4]) and in the test filed under Cavia porcellus [3] (setting [5]) were -15% and -59%, respectively.
Taken in the same sequence, the figures for `COC(=O)/C=C/[C@H]1CCC2=C(C)/C(=N/N=C(N)N)CC[C@@]21C` were 0.3 mM, -0.2% and -41%.
Taken in the same sequence, the figures for `CC1=C2CC[C@@H](/C=N/N=C(N)N)[C@@]2(C)CC/C1=N\N=C(N)N` were 0.3 mM, 33.7% and 129%.
Taken in the same sequence, the figures for `COC(=O)/C=C\[C@H]1CCC2=C/C(=N/N=C(N)N)CC[C@@]21C` were 0.3 mM, -54% and -76%.
Regarding `C[C@]12CC/C(=N\N=C(N)N)C=C1CC[C@@H]2CN`, the “concentration at Emax” value in the test filed under Cavia porcellus [1] worked out at 0.3 mM. Further, the Emax in the test listed under Cavia porcellus [2] (setting [4]) was -16%; in the test filed under Cavia porcellus [3] (setting [5]), 46%.
Taken in the same sequence, the figures for `COC(=O)/C=C/[C@H]1CCC2=C/C(=N/N=C(N)N)CC[C@@]21C` were 0.3 mM, 13.2% and -67%.
Taken in the same sequence, the figures for `C[C@]12CC/C(=N\N=C(N)N)C=C1CC[C@@H]2CN1C(=O)c2ccccc2C1=O` were 0.1 mM, -18% and 86%.
Consider `CC1=C2CC[C@H](/C=N/N=C(N)N)[C@@]2(C)CC/C1=N\N=C(N)N`, for which the “concentration at Emax” value in the test listed under Cavia porcellus [1] was found to be 0.3 mM. Moreover, the figures for the Emax in the test filed under Cavia porcellus [2] (setting [4]) and in the test listed under Cavia porcellus [3] (setting [5]) were 4.2% and 108%, respectively.
In the case of `C[C@]12CC/C(=N\N=C(N)N)C=C1CC[C@@H]2/C=N/N=C(N)N` (stereo in doubt; 3), the figures for the Emax in the test listed under Cavia porcellus [2] and in the test listed under Cavia porcellus [3] were -5.4% and 132%, respectively.
`C[C@]12CC/C(=N\N=C(N)N)C=C1CC[C@@H]2/C=C/[N+](=O)[O-]`: the “concentration at Emax” value in the test filed under Cavia porcellus [1] is on record as 0.3 mM. The Emax in the test filed under Cavia porcellus [2] (setting [4]) is -1.7%; in the test listed under Cavia porcellus [3] (setting [5]) it was 128%.
As to `C[C@]12CC/C(=N\N=C(N)N)C=C1CC[C@@H]2CO`, the “concentration at Emax” value in the test listed under Cavia porcellus [1] is 0.3 mM. Also, the Emax was 22% in the test filed under Cavia porcellus [2] (setting [4]) and -47% in the test listed under Cavia porcellus [3] (setting [5]).
With `C[C@]12CC[C@H]3[C@@H](CC[C@]4(O)C[C@@H](O)CC[C@]34C=O)[C@@]1(O)CC[C@@H]2C1=CC(=O)OC1` [STROPHANTHIDIN], the “concentration at Emax” value in the test filed under Cavia porcellus [1] is listed as 0.001 mM. In addition, the Emax in the test listed under Cavia porcellus [2] (setting [4]) stood at 80.4%; in the test listed under Cavia porcellus [3] (setting [5]) it was 122%.

These data come from ChEMBL document CHEMBL1135390, “Inotropic activity of hydroindene amidinohydrazones” (2002).
